# Assay results reported in ChEMBL document CHEMBL1126730, “Synthesis and pharmacological evaluation of 4a-phenanthrenamine derivatives acting at the phencyclidine binding site of the N-methyl-D-aspartate receptor complex” (J Med Chem, 1993).
# Molecular target: Glutamate NMDA receptor
# Assay: Binding affinity towards PCP site of the NMDA receptor was measured by displacement of […] in […]
# Type: tissue-based, Brain
# Conditions: not given
row,SMILES,IC50 [nM]
1,CN[C@]12CCCCC1Cc1ccccc12 (stereo partly specified),10.1
2,NC1c2ccccc2CCC12CCCCC2 (stereo unspecified),3400
3,NC12CC=CCC1COc1ccccc12 (stereo unspecified),399
4,COc1ccc2c(c1)C1(N)CCCCC1CC2 (stereo unspecified),18
5,CN[C@@]12CCCCC1CCc1ccccc12 (stereo partly specified),41.5
6,CN[C@@]12CCCCC1CSc1ccccc12 (stereo partly specified),199
7,NC12CC=CCC1CCc1ccc(O)cc12 (stereo unspecified),28
8,CNC12CCCCC1CC(C)(C)c1ccccc12 (stereo unspecified),20800
9,CN[C@]12CCCCC1CCc1ccccc12 (stereo partly specified),7.47
10,CNC12CCCCC1CCc1sccc12 (stereo unspecified),31
11,C=CCNC12CCCCC1CCc1ccccc12 (stereo unspecified),86
12,NC12CCCCC1COc1ccccc12 (stereo unspecified),178
13,CNC12CC=CCC1CC(C)c1ccccc12 (stereo unspecified),654
14,NC12CCCCC1CSc1ccccc12 (stereo unspecified),80.6
15,CNC12CCCCC1CC(C)c1ccccc12 (stereo unspecified),317
16,NC12CC=CCC1CSc1ccccc12 (stereo unspecified),101
17,CNC12CC=CCC1CCc1ccc(OC)cc12 (stereo unspecified),21
18,NC12CCCCC1CCc1ccc(O)cc12 (stereo unspecified),7.5
19,COc1ccc2c(c1)C1(N)CC=CCC1CC2 (stereo unspecified),46
20,"NC12CCCCC1CCc1ccccc12 (single isomer, unassigned; form 2) [listing 1 of 2 here]",113
21,CNC12CC=CCC1CCc1sccc12 (stereo unspecified),57
22,CN(C)C12CCCCC1CCc1ccccc12 (stereo unspecified),21
23,CN[C@]12CCCCC1CSc1ccccc12 (stereo partly specified),30

# Organism: Mus musculus
# Assay: Testing for ataxia was done by using an inverted screen technique
# Type: functional
# Conditions: not given
# Outline: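 Inverted-screen test in CF-1 mice (22-28 g), scored 5 min after retrobulbar test agent in 0.9% saline (5 mL/kg), immediately before NMDA injection.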
row,SMILES,Ataxia [mg/kg]
1,CNC1(c2ccccc2Cl)CCCCC1=O (stereo unspecified) [KETAMINE],10
2,COc1ccc2c(c1)C1(N)CCCCC1CC2 (stereo unspecified),1.3
3,CN[C@@]12CCCCC1CCc1ccccc12 (stereo partly specified),1
4,NC12CC=CCC1CCc1ccc(O)cc12 (stereo unspecified),1.5
5,CN[C@]12CCCCC1CCc1ccccc12 (stereo partly specified),0.18
6,CNC12CCCCC1CCc1sccc12 (stereo unspecified),1
7,C=CCNC12CCCCC1CCc1ccccc12 (stereo unspecified),<1
8,NC12CCCCC1COc1ccccc12 (stereo unspecified),10
9,NC12CCCCC1CSc1ccccc12 (stereo unspecified),4.7
10,CNC12CC=CCC1CCc1ccc(OC)cc12 (stereo unspecified),1
11,c1ccc(C2(N3CCCCC3)CCCCC2)cc1 [PHENCYCLIDINE],1
12,NC12CCCCC1CCc1ccc(O)cc12 (stereo unspecified),3
13,COc1ccc2c(c1)C1(N)CC=CCC1CC2 (stereo unspecified),2.1
14,C[C@]12N[C@H](Cc3ccccc31)c1ccccc12 [DIZOCILPINE],0.3
15,"NC12CCCCC1CCc1ccccc12 (single isomer, unassigned; form 2) [listing 1 of 2 here]",<3
16,CN(C)C12CCCCC1CCc1ccccc12 (stereo unspecified),<0.3

# Molecular target: Glutamate NMDA receptor (Rattus norvegicus) (UniProt P35439+Q00959+Q00960+Q00961+Q62645+Q8VHN2+Q9R1M7)
# Assay: Evaluated in vivo for its NMDA antagonist activity by the inhibition of NMDA-induced lethality in mice
# Type: functional, organism-based
# Conditions: Mus musculus; target entry is the homologue from another species
# Outline: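 CF-1 mice, 22-28 g. Test agent or vehicle (0.9% saline, 5 mL/kg) was given by retrobulbar injection 5 min before a 25 mg/kg NMDA bolus given retrobulbar in the other eye. Endpoint was prevention of lethality.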
row,SMILES,ED50 [mg/kg]
1,CNC1(c2ccccc2Cl)CCCCC1=O (stereo unspecified) [KETAMINE],6
2,"NC12CCCCC1CCc1ccccc12 (single isomer, unassigned; form 1)",1.3
3,CN[C@]12CCCCC1Cc1ccccc12 (stereo partly specified),0.1
4,COc1ccc2c(c1)C1(N)CCCCC1CC2 (stereo unspecified),1.2
5,CNC12CCCCC1Sc1ccccc12 (stereo unspecified),0.41
6,CN[C@@]12CCCCC1CCc1ccccc12 (stereo partly specified),0.97
7,NC12CC=CCC1CCc1ccc(O)cc12 (stereo unspecified),4.6
8,CN[C@]12CCCCC1CCc1ccccc12 (stereo partly specified),0.39
9,CNC12CCCCC1CCc1sccc12 (stereo unspecified),0.89
10,C=CCNC12CCCCC1CCc1ccccc12 (stereo unspecified),10
11,NC12CCCCC1COc1ccccc12 (stereo unspecified),5.7
12,NC12CCCCC1CCc1ccccc12 (stereo unspecified),0.64
13,NC12CCCCC1CSc1ccccc12 (stereo unspecified),2.9
14,CNC12CC=CCC1CCc1ccc(OC)cc12 (stereo unspecified),4.1
15,c1ccc(C2(N3CCCCC3)CCCCC2)cc1 [PHENCYCLIDINE],0.55
16,NC12CCCCC1CCc1ccc(O)cc12 (stereo unspecified),5.5
17,COc1ccc2c(c1)C1(N)CC=CCC1CC2 (stereo unspecified),2.1
18,"NC12CCCCC1CCc1ccccc12 (single isomer, unassigned; form 2) [listing 2 of 2 here]",10
19,CN(C)C12CCCCC1CCc1ccccc12 (stereo unspecified),1.6

# Molecular target: Glutamate NMDA receptor
# Assay: Ability to inhibit glutamate induced accumulation of [45 [Ca2+]] in cultured rat cortical neurons
# Type: functional
# Conditions: not given
# Outline: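 Fetal rat cortical hemisphere dissociated cultures used on day 14-16 after plating. Medium was serum- and Mg-free HBSS with 1.4 mM CaCl2, pH 7.4 (35 mM bicarbonate), 37 °C, 5% CO2. Cells were exposed 30 min to 100 μM L-glutamate (final) plus [45Ca2+] (2 μCi/mL) ± test agent, washed with saline, lysed, and counted. Baseline was subtracted.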
row,SMILES,IC50 [nM]
1,CNC1(c2ccccc2Cl)CCCCC1=O (stereo unspecified) [KETAMINE],8860
2,CN[C@]12CCCCC1Cc1ccccc12 (stereo partly specified),120
3,COc1ccc2c(c1)C1(N)CCCCC1CC2 (stereo unspecified),440
4,CNC12CCCCC1Sc1ccccc12 (stereo unspecified),210
5,CN[C@@]12CCCCC1CCc1ccccc12 (stereo partly specified),810
6,NC12CC=CCC1CCc1ccc(O)cc12 (stereo unspecified),1600
7,CN[C@]12CCCCC1CCc1ccccc12 (stereo partly specified),180
8,CNC12CCCCC1CCc1sccc12 (stereo unspecified),350
9,C=CCNC12CCCCC1CCc1ccccc12 (stereo unspecified),920
10,NC12CCCCC1CSc1ccccc12 (stereo unspecified),1870
11,NC12CC=CCC1CSc1ccccc12 (stereo unspecified),1700
12,CNC12CC=CCC1CCc1ccc(OC)cc12 (stereo unspecified),410
13,c1ccc(C2(N3CCCCC3)CCCCC2)cc1 [PHENCYCLIDINE],200
14,NC12CCCCC1CCc1ccc(O)cc12 (stereo unspecified),520
15,COc1ccc2c(c1)C1(N)CC=CCC1CC2 (stereo unspecified),850
16,"NC12CCCCC1CCc1ccccc12 (single isomer, unassigned; form 2) [listing 1 of 2 here]",2250
17,CN(C)C12CCCCC1CCc1ccccc12 (stereo unspecified),1630

# System: not listed separately
# Assay: Partition coefficient was measured using a standard shake flask (SF) method at pH 7.4.
# Type: physicochemical
# Conditions: octanol/water
# Outline: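 Shake-flask partitioning at pH 7.4.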
row,SMILES,logD
1,CNC1(c2ccccc2Cl)CCCCC1=O (stereo unspecified) [KETAMINE],2.18
